# Experimental data from ChEMBL document CHEMBL1275565, “Minimal effects of ritonavir and efavirenz on the pharmacokinetics of raltegravir” (Antimicrob Agents Chemother, 2008).
# Assays:
# Format in all cases: ADME, organism-based
# [1] = Tmax in HIV-negative human at 400 mg, po administered as single dose followed by 4 days wash out period followed by […] coadministered with compound at 400 mg, po on day 14; settings: in vivo
# [2] = Primary phase half life in HIV-negative human at 400 mg, po administered as single dose followed by 4 days wash out period followed by efavirenz dosing at 600 mg, po bid for 14 days coadministered with compound at 400 mg, po on day 12; settings: in vivo, in the assay text read “po qd for 14 days” for “po bid for 14 days”, read-out: alphat1/2 (converted)
# Method in brief: (§1)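 Healthy male volunteers; plasma raltegravir measured by validated reverse-phase HPLC-MS/MS (LLOQ 2 ng/ml, linear 2 to 1,000 ng/ml) and converted to nM. Each subject's profile was fit to a biexponential model (weighting 1/(predicted concentration)², Gauss-Newton minimization), with α-phase onset set by inspection. Phase t1/2 = ln(2)/α or β. Median differences were estimated by Hodges-Lehman with 90% CI.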
# [3] = AUC (0 to infinity) in HIV-negative human at 400 mg, po administered as single dose; design: dose 400 mg, time infinity, route oral; settings: plasma
# Method in brief: (§2)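 Period 1 of two crossover studies in healthy male volunteers: single 400 mg oral raltegravir alone. Plasma sampled 0–72 h postdose and assayed by validated reverse-phase HPLC-MS/MS (LLOQ 2 ng/ml, linear to 1,000 ng/ml), converted to nM (MW 444.4). Cmax by inspection; C12h from the nominal 12 h sample; AUC0–∞ by linear/log trapezoidal plus extrapolation from the last concentration/β.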
# [4] = Trough plasma concentration at 12 hrs in HIV-negative human at 400 mg, po administered as single dose; settings: read-out: Cmin; method in brief: as §2
# [5] = Cmax in HIV-negative human at 400 mg, po administered as single dose followed by 4 days wash out period followed by efavirenz dosing at 600 mg, po bid for 14 days coadministered with compound at 400 mg, po on day 12; design: dose 400 mg, route oral; settings: in vivo, in the assay text read “po qd for 14 days” for “po bid for 14 days”
# Method in brief: (§3)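 Efavirenz 600 mg orally once daily at bedtime for 14 days, with a single 400 mg oral raltegravir (double-blind vs placebo) alongside on day 12. Healthy males, all doses taken fasted. Plasma sampled at 0–72 h postdose as in the ritonavir study, but at 36 h instead of 32 h, and quantified by HPLC-MS/MS. Cmax by inspection; C12h at nominal 12 h; AUC0–∞ by linear/log trapezoidal plus extrapolation.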
# [6] = Trough plasma concentration at 12 hrs in HIV-negative human at 400 mg, po administered as single dose followed by 4 days wash out period followed by efavirenz dosing at 600 mg, po bid for 14 days coadministered with compound at 400 mg, po on day 12; settings: in the assay text read “po qd for 14 days” for “po bid for 14 days”, read-out: Cmin; method in brief: as §3
# [7] = Primary phase half life in HIV-negative human at 400 mg, po administered as single dose followed by 4 days wash out period followed by ritonavir dosing at 100 mg, po bid for 16 days coadministered with compound at 400 mg, po on day 14; settings: in vivo, read-out: alphat1/2 (converted); method in brief: as §1
# [8] = Terminal half life in HIV-negative human at 400 mg, po administered as single dose followed by 4 days wash out period followed by ritonavir dosing at 100 mg, po bid for 16 days coadministered with compound at 400 mg, po on day 14; settings: in vivo, read-out: beta t1/2 (converted); method in brief: as §1
# [9] = Primary phase half life in HIV-negative human at 400 mg, po administered as single dose; settings: in vivo, read-out: alphat1/2 (converted); method in brief: as §1
# [10] = AUC (0 to infinity) in HIV-negative human at 400 mg, po administered as single dose followed by 4 days wash out period followed by […] coadministered with compound at 400 mg, po on day 14; design: dose 400 mg, time infinity, route oral; settings: plasma
# [11] = Terminal half life in HIV-negative human at 400 mg, po administered as single dose followed by 4 days wash out period followed by efavirenz dosing at 600 mg, po bid for 14 days coadministered with compound at 400 mg, po on day 12; settings: in vivo, in the assay text read “po qd for 14 days” for “po bid for 14 days”, read-out: beta t1/2 (converted); method in brief: as §1
# [12] = Cmax in HIV-negative human at 400 mg, po administered as single dose; design: dose 400 mg, route oral; settings: in vivo; method in brief: as §2
# [13] = AUC (0 to infinity) in HIV-negative human at 400 mg, po administered as single dose followed by 4 days wash out period followed by efavirenz dosing at 600 mg, po bid for 14 days coadministered with compound at 400 mg, po on day 12; design: dose 400 mg, route oral, time infinity; settings: plasma, in the assay text read “po qd for 14 days” for “po bid for 14 days”; method in brief: as §3
# [14] = Terminal half life in HIV-negative human at 400 mg, po administered as single dose; settings: in vivo, read-out: beta t1/2 (converted); method in brief: as §1
# [15] = Cmax in HIV-negative human at 400 mg, po administered as single dose followed by 4 days wash out period followed by […] coadministered with compound at 400 mg, po on day 14; design: dose 400 mg, route oral; settings: in vivo
# [16] = Trough plasma concentration at 12 hrs in HIV-negative human at 400 mg, po administered as single dose followed by 4 days wash out period followed by ritonavir dosing at 100 mg, po bid […] coadministered with compound at 400 mg, po on day 14; settings: read-out: Cmin
# Method in brief: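 In healthy young males, ritonavir 100 mg twice daily for 14 days, with a single 400 mg oral raltegravir (double-blind vs placebo) given with the morning dose on day 14. All doses followed a moderate-fat meal. Cmax and Tmax by inspection at nominal times; C12h from the 12 h sample; AUC0–∞ by trapezoidal sum plus extrapolation.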
smiles,measurement,setting,value
Cc1nnc(C(=O)NC(C)(C)c2nc(C(=O)NCc3ccc(F)cc3)c(O)c(=O)n2C)o1 [RALTEGRAVIR],Tmax,[1],2 h
same,half-life,[2],0.95 h
same,AUC(0-inf),[3],22.9 µM·h
same,concentration at 12 h,[4],0.0771 µM
same,Cmax,[5],6.45 µM
same,concentration at 12 h,[6],0.0625 µM
same,half-life,[7],0.97 h
same,half-life,[8],10 h
same,half-life,[9],0.98 h
same,AUC(0-inf),[10],19.3 µM·h
same,half-life,[11],9.1 h
same,Cmax,[12],9.57 µM
same,AUC(0-inf),[13],18.1 µM·h
same,half-life,[14],10.8 h
same,Cmax,[15],7.23 µM
same,concentration at 12 h,[16],0.0765 µM
